Assays:
[1] = biological target: T1, full length Cal1 (full length porcine calpain) (Sus scrofa, UniProt P35750); assay: Calpain inhibition kinetics, Suc-LLVY-AMC progress curves; assay type: biochemical; details: for Calpain1 ki: inhibition rate constant; for Calpain1 ki / Calpain1 ki/Ki: full length Cal1; for Calpain1 ki/Ki: mean ± S.D. of triplicate; for 10^2 × ki/Ki Cal1 / ki/Ki papain: selectivity ratio Cal1 over papain; for Calpain1 rel (ki/Ki calculated relative to E-64): E-64 = 1; for Relative selectivity for inhibition of Cal1 over papain (in words): assessed using ki/Ki
T1 sequence (P35750 1-714): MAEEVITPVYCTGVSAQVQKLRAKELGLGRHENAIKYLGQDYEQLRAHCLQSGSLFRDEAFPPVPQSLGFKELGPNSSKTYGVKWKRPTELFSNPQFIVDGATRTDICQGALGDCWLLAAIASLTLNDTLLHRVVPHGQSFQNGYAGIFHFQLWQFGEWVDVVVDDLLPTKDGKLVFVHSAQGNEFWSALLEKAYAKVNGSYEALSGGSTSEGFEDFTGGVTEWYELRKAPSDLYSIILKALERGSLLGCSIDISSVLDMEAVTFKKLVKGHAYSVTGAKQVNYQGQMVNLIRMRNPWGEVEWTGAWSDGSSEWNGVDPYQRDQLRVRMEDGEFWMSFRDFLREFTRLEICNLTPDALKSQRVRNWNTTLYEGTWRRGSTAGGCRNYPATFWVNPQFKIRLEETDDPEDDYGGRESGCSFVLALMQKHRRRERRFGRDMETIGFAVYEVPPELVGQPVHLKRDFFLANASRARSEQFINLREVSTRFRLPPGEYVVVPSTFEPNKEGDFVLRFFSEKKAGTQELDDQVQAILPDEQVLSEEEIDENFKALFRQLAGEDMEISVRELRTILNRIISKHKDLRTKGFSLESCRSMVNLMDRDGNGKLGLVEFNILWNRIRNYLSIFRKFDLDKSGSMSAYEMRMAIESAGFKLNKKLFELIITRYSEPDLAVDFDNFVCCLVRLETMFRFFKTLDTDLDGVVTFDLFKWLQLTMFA
T1 sequence (P04574 1-266 partner): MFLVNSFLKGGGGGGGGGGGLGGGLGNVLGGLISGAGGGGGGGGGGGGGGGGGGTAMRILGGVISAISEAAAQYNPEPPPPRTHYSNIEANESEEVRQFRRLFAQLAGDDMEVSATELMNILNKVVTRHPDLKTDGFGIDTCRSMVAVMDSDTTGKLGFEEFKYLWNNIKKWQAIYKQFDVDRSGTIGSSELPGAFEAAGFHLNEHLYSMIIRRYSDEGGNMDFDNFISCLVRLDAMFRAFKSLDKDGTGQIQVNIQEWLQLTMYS

[2] = biological target: recombinant rat Cal1cat (Cal1 catalytic domain) active site Cys (Rattus norvegicus, UniProt P97571); assay: LC-MS/MS examination of inhibitor modified Cal1cat active site; assay type: binding; details: co-incubation of Cal1cat (1 μM) with E-64 and 22a, both 5 μM
Method in brief: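 Recombinant rat Cal1cat from E. coli (1 μM), activated with CaCl2 (10 mM), co-incubated 20 min with both inhibitors at 5 μM each. Quenched with EDTA, run on SDS-PAGE; band excised, alkylated in-gel with IAA (100 mM, 60 min), trypsin-digested. Ion-trap LC-MS/MS, reverse-phase column, ACN/water with 0.1% formic acid. Semiquantitative EIC of modified peptides against non-active-site IAA-capped peptide internal standard.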

papain = biological target: T2, papain (Carica papaya, UniProt P00784); assay: Papain inhibition kinetics, Suc-LLVY-AMC progress curves; assay type: biochemical; details: for Papain ki: inhibition rate constant; for Papain ki/Ki: mean ± S.D. of triplicate; for Papain rel (ki/Ki calculated relative to E-64): E-64 = 1
T2 sequence (P00784 134-345): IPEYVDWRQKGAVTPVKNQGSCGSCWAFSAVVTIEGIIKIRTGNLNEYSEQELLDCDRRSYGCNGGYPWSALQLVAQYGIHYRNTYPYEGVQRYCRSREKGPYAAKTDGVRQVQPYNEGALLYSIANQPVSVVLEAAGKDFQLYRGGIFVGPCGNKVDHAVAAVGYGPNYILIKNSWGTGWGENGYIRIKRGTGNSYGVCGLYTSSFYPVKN
Method in brief: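 Papain (236 pM) in 100 mM NaCl, 50 mM HEPES pH 7.6, 1 mM TCEP with 30 µM Suc-LLVY-AMC and inhibitor at 0.5–50 µM, 30 °C. Organic solvent (acetonitrile/DMSO 1:1) stayed below 2%. AMC release was followed over time at Ex/Em 346/444 nm. Constants came from varied enzyme and inhibitor concentrations, and selectivity from ki/Ki with E-64 as 1.0. Triplicates.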

Sequence of recombinant rat Cal1cat (Cal1 catalytic domain) active site Cys (P97571 55-354 limits assumed): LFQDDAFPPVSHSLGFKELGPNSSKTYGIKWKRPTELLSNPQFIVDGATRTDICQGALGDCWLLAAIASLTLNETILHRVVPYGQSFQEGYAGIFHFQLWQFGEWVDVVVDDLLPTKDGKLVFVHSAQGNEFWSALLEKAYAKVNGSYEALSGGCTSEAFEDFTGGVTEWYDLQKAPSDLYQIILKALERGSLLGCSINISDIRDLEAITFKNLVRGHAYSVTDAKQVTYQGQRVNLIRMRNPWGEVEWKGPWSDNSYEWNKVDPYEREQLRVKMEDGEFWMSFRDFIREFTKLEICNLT

Compound: CC(C)C[C@H](NC(=O)[C@H]1O[C@@H]1C(=O)O)C(=O)Nc1nc(-c2ccc(F)cc2)cs1 [22a, (2S,3S)-3-((S)-1-(4-(4-fluorophenyl)thiazol-2-ylamino)-4-methyl-1-oxopentan-2-ylcarbamoyl)oxirane-2-carboxylic acid]
- Calpain1 ki [1]: 0.16 s⁻¹
- Competitive modification of Cal1cat active site [2]: relatively greater modification by 22a
- Papain ki (papain): 17.1 s⁻¹

Compound: CC(C)C[C@H](NC(=O)[C@H]1O[C@@H]1C(=O)O)C(=O)NCCCCN=C(N)N [E-64, L-trans-epoxysuccinyl-leucylamido(4-guanidino)butane, reference compound]
- Calpain1 ki/Ki [1]: 3.02±0.15 ×l0^−4 s^−1M^−1
- Calpain1 ki [1]: 0.12 s⁻¹
- 10^2 × ki/Ki Cal1 / ki/Ki papain [1]: 0.54
- Papain ki (papain): 28.6 s⁻¹
- Papain ki/Ki (papain): 563 ± 52 ×l0^−4s^−1M^−1

Compound: O=C(Nc1nc(-c2ccc(F)cc2)cs1)[C@H](Cc1cscn1)NC(=O)[C@H]1O[C@@H]1C(=O)O [compound 31, 3-((S)-1-(4-(4-fluorophenyl)thiazol-2-ylamino)-1-oxo-3-(thiazol-4-yl)propan-2-ylcarbamoyl)oxirane-2-carboxylic acid]
- Calpain1 rel (ki/Ki calculated relative to E-64) [1]: 0.98
- Relative selectivity for inhibition of Cal1 over papain (in words) [1]: show Cal1 selectivity
- Calpain1 ki/Ki [1]: 2.96±0.14 ×l0^−4 s^−1M^−1
- Calpain1 ki [1]: 0.08 s⁻¹
- 10^2 × ki/Ki Cal1 / ki/Ki papain [1]: 1.06
- Papain rel (ki/Ki calculated relative to E-64) (papain): 0.50
- Papain ki (papain): 14.8 s⁻¹
- Papain ki/Ki (papain): 279 ± 47 ×l0^−4s^−1M^−1

Compound: C#Cc1ccc(-c2csc(NC(=O)[C@H](Cc3cscn3)NC(=O)[C@H]3O[C@@H]3C(=O)O)n2)cc1 [compound 32, (2S,3S)-3-((S)-1-(4-(4-ethynylphenyl)thiazol-2-ylamino)-1-oxo-3-(thiazol-4-yl)propan-2-ylcarbamoyl)oxirane-2-carboxylic acid]
- Calpain1 rel (ki/Ki calculated relative to E-64) [1]: 1.3
- Relative selectivity for inhibition of Cal1 over papain (in words) [1]: show Cal1 selectivity
- Calpain1 ki/Ki [1]: 3.89±0.41 ×l0^−4 s^−1M^−1
- Calpain1 ki [1]: 0.14 s⁻¹
- 10^2 × ki/Ki Cal1 / ki/Ki papain [1]: 1.74
- Papain rel (ki/Ki calculated relative to E-64) (papain): 0.40
- Papain ki (papain): 21.6 s⁻¹
- Papain ki/Ki (papain): 223 ± 2.4 ×l0^−4s^−1M^−1

Compound: O=C(NCc1cn(-c2ccc(F)cc2)nn1)[C@H](Cc1cscn1)NC(=O)[C@H]1O[C@@H]1C(=O)O [compound 36, (2S,3S)-3-((S)-1-((1-(4-fluorophenyl)-1H-1,2,3-triazol-4-yl)methylamino)-1-oxo-3-(thiazol-4-yl)propan-2-ylcarbamoyl)oxirane-2-carboxylic acid]
- Calpain1 rel (ki/Ki calculated relative to E-64) [1]: 1.1
- Relative selectivity for inhibition of Cal1 over papain (in words) [1]: show Cal1 selectivity
- Calpain1 ki/Ki [1]: 3.31±0.32 ×l0^−4 s^−1M^−1
- Calpain1 ki [1]: 0.10 s⁻¹
- 10^2 × ki/Ki Cal1 / ki/Ki papain [1]: 5.0
- Papain rel (ki/Ki calculated relative to E-64) (papain): 0.12
- Papain ki (papain): 12.7 s⁻¹
- Papain ki/Ki (papain): 66.2 ±7.4 ×l0^−4s^−1M^−1
